# Assay: Toxicity liver stage against HepG2, at 10uM
# Format: cell-based
# Parameters: test concentration 10 uM, cell line HepG2-A16-CD81EGFP
# Conditions: human, HepG2-A16-CD81EGFP cells; read-out: INHIBITION
# Method in brief: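 Uninfected HepG2-A16-CD81EGFP cells, 3 × 10^3 per well, 1536-well, plated on prespotted compound at 10 μM final, parasite-free screening media added to match infected plates; puromycin 10 μM positive, DMSO 0.5% negative; run in parallel with 48 h PbLuc assay at 37 °C, 5% CO2; viability by CellTiter-Glo luminescence, normalized to controls.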
row,Structure (SMILES),cytotoxicity at 10 µM
1,Cn1c(=O)oc2cc(S(=O)(=O)N3CCC(c4ccccc4)C3)c(Cl)cc21 (stereo unspecified),12.4%
2,CCOC(=O)CN1C(=O)CN(S(C)(=O)=O)CCC(OC)c2ccccc21 (stereo unspecified),1.5%
3,COc1ccc2c(ccn2CC(=O)NC[C@@H]2CCCN3CCCC[C@H]23)c1,-4.56%
4,COc1ccccc1OCC(=O)N1CCC[C@]2(C[C@@H](OC)CO2)C1,1.04%
5,Cc1cccc(-c2nccnc2C2CCN(C)CC2)c1C,2.14%
6,Cc1nc(-c2ccc(F)cc2)cc(C2CCNCC2)n1,8.1%
7,CCCN1C[C@H](NC(=O)c2ccccc2F)[C@@H](c2ccc(OC)cc2)C1,-41.8%
8,N[C@@H]1CCC[C@@H](Oc2ccc(F)cc2Oc2ccccc2)[C@@H]1O,-7.39%
9,OC1(Cn2ccc3ncccc32)CCN(Cc2cc(F)cc(F)c2)CC1,-5.41%
10,Cc1ncsc1-c1nnc(C2CCN(Cc3cccc(F)c3F)CC2)o1,-15.8%
11,Cc1ccc(CCN2CCCC23Cc2ccccc2CNC3=O)cc1 (stereo unspecified),7.41%
12,CCc1cc2c(N3CCCC(c4cc(C(N)=O)[nH]n4)C3)ncnc2s1 (stereo unspecified),3.25%
13,CCC(=O)c1cccc(S(=O)(=O)NC(C)C#N)c1 (stereo unspecified),3.73%
14,CC(O)CN(C(=O)NC1CC1)C(C)C (stereo unspecified),13.1%
15,CCSCCOC(=O)CCCc1ccc2c(c1)CC(=O)N2,6.34%
16,Cc1ccc(C(=O)N2CCOCC2C(N)=O)c(F)c1 (stereo unspecified),3.72%
17,CC(C)N(CC(=O)Nc1cccc(C#N)c1)C1CC1,-7.16%
18,CS(=O)(=O)Cc1noc(CN(Cc2ccco2)c2ccccc2)n1,-8.3%
19,O=C1OCCCN1Cc1nc(-c2ccc(N3CCCCC3)cc2)no1,7.04%
20,Cc1occc1C(=O)NCC(=O)NCCCOc1ccc(F)cc1,-45.1%
21,CC(C)n1cc(CN2CCCN(C(=O)C3(C)CCOCC3)CC2)cn1,-48.2%
22,Cc1nc(CCCNC(=O)Nc2cc(F)cc(F)c2)n[nH]1,-8.39%
23,Cc1cccc(S(=O)(=O)NC(=O)CN(C)Cc2ccccc2)c1,-14.3%

row,Structure (SMILES),cytotoxicity at 10 µM
1,O=C(NCCNC1CCN(c2nccs2)CC1)c1cccs1,5.73%
2,Cc1cc(CNCC2(O)CCOCC2)ccc1Br,-0.378%
3,O=C(Cc1cccs1)NCC1(O)CCSC1 (stereo unspecified),-9.66%
4,CC1CCN(CC2CCCN(C(=O)Nc3ccccn3)C2)CC1 (stereo unspecified),-9.85%
5,Cc1ccc(NCCNC(=O)C2Cc3cc(C)c(C)cc3O2)nn1 (stereo unspecified),3.34%
6,CCc1noc(CN(C)C(=O)c2ccnc(OC3CCC3)c2)n1,4.86%
7,CC(C#N)CSc1ccccc1NCC(=O)NC1CCCCC1 (stereo unspecified),9.37%
8,CC(C)COCCC(=O)NCc1cn2cc(Br)ccc2n1,4.26%
9,COc1ncccc1C(=O)N1CCCC(n2ccnc2C)C1 (stereo unspecified),-7.41%
10,COCCOCC(=O)Nc1ccc(F)cc1C,12.8%
11,Cc1c(C(N)=O)sc2nc(C(F)(F)F)ccc12,-3.33%
12,CC(C)S(=O)(=O)CC(=O)N(Cc1ccsc1)c1ccccc1,-5.24%
13,COC1CCCN(C(=O)NCCCF)C1 (stereo unspecified),0.215%
14,CN1CCN(CCCN(C)S(=O)(=O)CC2CCCCC2)CC1,-10.1%
15,CC(CCNC(=O)NCCc1ccc(S(N)(=O)=O)cc1)c1ccccc1 (stereo unspecified),-17.4%
16,N#Cc1cccc(OCC(=O)N(Cc2ccsc2)C2CC2)c1,-50.2%
17,O=C(NC1CCN(c2ncccn2)CC1)c1cc2c(cc1O)CCCC2,8%
18,CC(NC(=O)N1CCC(CO)CC1)c1csc2ccccc12 (stereo unspecified),-5.4%
19,COc1cc(CN(C)Cc2cccnc2)c(SC)cc1OC,2.3%
20,COCCNC(=O)c1ccc2c(=O)n3c(nc2c1)CCCCCC3,-46.3%
21,CCC(C(=O)Nc1ccc2cn(CC)nc2c1)N1CCCC1=O (stereo unspecified),-46.7%
22,CO[C@H]1CN(C(=O)OC(C)(C)C)CC1NCc1cccn1C (stereo partly specified),-44%
23,CN1CC(C(=O)NCc2cccnc2OCc2ccccc2)CC1=O (stereo unspecified),4.44%

row,Structure (SMILES),cytotoxicity at 10 µM
1,CC(=O)N1CCCN(C2CCCCc3ccccc32)CC1 (stereo unspecified),-48.6%
2,Cc1cc(NC(=O)C(C)N2CCN(c3ccc(C#N)cc3F)CC2)no1 (stereo unspecified),6.16%
3,CCOc1ccc(CN(CCC#N)CCN2CCOCC2)cc1OC,-9.98%
4,O=C(CCc1ccsc1)NS(=O)(=O)Cc1ccon1,-12.6%
5,COc1cccc(CSCC(=O)NCc2cccnc2)c1,-46.3%
6,CN(CC(=O)N(C)C1CCCCC1)Cc1nc2c(cnn2C)c(=O)[nH]1,9.12%
7,Fc1cc(CNCc2ccc3c(c2)CCO3)ccc1N1CCOCC1,-7.24%
8,Cc1ccc(CNCC2Cn3nncc3CO2)s1 (stereo unspecified),-99.4%
9,O=C(c1cscn1)N1CC[C@H]2[C@@H]1CCC(=O)N2c1ccccc1,-68.8%
10,Cc1ccoc1C(=O)N1C[C@@H](OCC2CC2)[C@H]2OCCC[C@H]21,5.86%
11,NC(=O)N1CCC2(CC1)CN(c1ccsc1)C(=O)CO2,10.7%
12,O=C1[C@@H]2CCN(Cc3ccncc3)C[C@@H]2OCCN1c1ccccc1,-1.06%
13,C[C@H](O)CNc1cc(-c2ccncc2)ncn1,-11.1%
14,CNC(=O)c1cn2cc(-c3cccc(Cl)c3)n(CC3CC3)c(=O)c2n1,-37.4%
15,CCN1CC(C(=O)N2CCc3cc(C(N)=O)n(C)c3C2)CCC1=O (stereo unspecified),-44.6%
16,CC(C)c1nnc2n1CCN(Cc1ccc3c(c1)OCO3)CC2,1.67%
17,O=C(C1CCOCC1)N1CCOC(CC2CCCCC2)C1 (stereo unspecified),-5.56%
18,Cc1cc(C)c2c(c1)C(CC(=O)O)C(=O)N2 (stereo unspecified),7.16%
19,c1ccc(-c2ncn(CCCN3CCOCC3)c2-c2ccncc2)cc1,-7.64%
20,CCNC(=O)[C@@H]1C[C@@H](NC(=O)c2cc(C)on2)CN1Cc1ccccn1,-6.78%
21,Cc1[nH]c2ccc(CNc3cc(C(=O)NC(C)C)ccn3)cc2c1C,16.2%
22,Cc1n[nH]c(CCC(=O)N2CCOC(Cc3ccc(F)cc3)C2)c1C (stereo unspecified),-40.4%
23,CCOC(=O)N[C@H]1C[C@@H](C(=O)NCCc2cccc(Cl)c2)N(C)C1,-3.79%

row,Structure (SMILES),cytotoxicity at 10 µM
1,Cc1ccc([C@@H]2CN(S(=O)(=O)Cc3ccccc3)C[C@H]2N(C)C)cc1,-2.85%
2,CNC(=O)[C@@H]1C[C@@H](N)CN1Cc1ccc2cccc(OC)c2n1,0.719%
3,CN(C)c1nc(NCCCN2CCc3ccccc32)ncc1F,27.3%
4,CC(=O)Nc1ccc(CNC(=O)CNCc2sc(C)nc2C)cc1,6.95%
5,CSCc1nc(CNC(=O)c2cnn(C(C)C)c2)cs1,1.98%
6,CC(C)N(C(=O)c1ccccc1-c1nc2c([nH]1)CCNC2)C(C)C,-45%
7,Cc1nnsc1CN(C)Cc1ccc(C(=O)Nc2sccc2C#N)cc1,4.06%
8,O=C1CN(Cc2cn(CC3CCCN(C4CCSCC4)C3)nn2)CCN1 (stereo unspecified),-49.3%
9,CCc1nc(CNc2cc(C)nc(-c3cccnc3)n2)cs1,-63.6%
10,Cc1nc[nH]c1-c1nccn1CCN1CCOC1=O,-5.58%
11,COc1ccc2nc(CCNC(=O)c3cc(CC(C)C)no3)[nH]c2c1,0.808%
12,CC(C)n1ccnc1CNC(=O)c1cccc(CCC(C)(C)O)c1,-36.4%
13,COc1cc(N2CCCC(c3nccn3Cc3ccncc3)C2)ncn1 (stereo unspecified),-6.82%
14,CC(C)CN1CCc2[nH]cnc2C12CCN(C(=O)c1ccccn1)CC2,-11.6%
15,CC(C)[C@H]1CN(C2Cc3ccccc3C2)C[C@@H]1NS(=O)(=O)N(C)C,1.52%
16,CCCc1cc(C(=O)N2C[C@H](O)[C@@H](N3CCCC3)C2)ccn1,5.92%
17,COc1cccc(Cc2nc3c([nH]2)CC(C)(C)CNC3=O)c1OC,-2.88%
18,CNC(=O)c1[nH]nc2c1CN(c1cc(C3CCCNC3)nc(C)n1)CC2 (stereo unspecified),-51.8%
19,Oc1ccc(-c2c(-c3ccccc3)ncn2C2CCNC2)cc1 (stereo unspecified),-45.3%
20,COc1cccc(C(=O)N2CCN(C(=O)CCn3ccnc3)CC2)c1,10.3%
21,CCc1nc(N)sc1C(=O)N1CCCC(CCc2ccccc2C)C1 (stereo unspecified),6.46%
22,Fc1ccccc1-c1noc2c1CN(CC1CC1)CC2,-15.4%
23,CC(C)n1ccnc1CN1CCCN(C(=O)c2cscn2)CC1,-1.63%

row,Structure (SMILES),cytotoxicity at 10 µM
1,CN(Cc1nc2ccccc2o1)CC1CCCN1c1cccnn1 (stereo unspecified),-9.45%
2,Cc1cn2c(n1)CCC(NC(=O)CCC(F)(F)F)C2 (stereo unspecified),-9.12%
3,Cc1ccc(CNC(c2ccccc2)c2nccn2C)cc1C (stereo unspecified),0.323%
4,Cn1nccc1CNC(=O)Nc1cc(C(F)(F)F)c[nH]c1=O,1.04%
5,CC(C)(C)CC(=O)NCCn1nc(C2CCNC2)c2cccnc21 (stereo unspecified),-0.00173%
6,O=C1CC[C@H]2[C@H](CCN2C(=O)C2CCOC2)N1Cc1ccncc1 (stereo partly specified),6.67%
7,c1cnc(N2CCCC3(CCN(CC4CCC4)C3)C2)nc1 (stereo unspecified),-82.8%
8,O=C(c1cccnc1)N1CCN2C[C@H](Oc3cncnc3)C[C@H]2C1,8.1%
9,Cc1ccc(CN2CCC3(C2)C(=O)N(CC2CC2)c2ccccc23)s1 (stereo unspecified),13.4%
10,CCCN1CCC(c2nc3ccc(-c4ccccc4)cn3n2)CC1,-129%
11,O=S(=O)(c1ccccc1)N1CCC2(CCCN2Cc2cccnc2)C1 (stereo unspecified),-73.5%
12,CN1[C@H](Cn2cncn2)C[C@@H]2CN(Cc3ccsc3)CC[C@@H]21,-118%
13,CNC(=O)C1Cn2ccnc2C2(CCN(Cc3nccs3)CC2)O1 (stereo unspecified),-67.2%
14,Cc1ccc(CN2CCn3c(CNC(=O)c4cccn4C)cnc3C2)s1,1.82%
15,Cn1nc(CN2CCCC2)c2c1CN(c1cnccn1)CC2,-95.3%
16,COCCN1CCC12CCN(C(=O)c1ccc(C)nc1)C2 (stereo unspecified),-102%
17,Cc1ccc(CN2CC[C@H]3OCC[C@@]3(COCC(=O)N(C)C)C2)s1,-97.8%
18,O=C(C1CC1)N1CCc2ccccc2C12CCNCC2,5.35%
19,Cc1ccccc1C(=O)N1C[C@@H]2C(CN(C)CCc3ccccn3)[C@@H]2C1 (stereo partly specified),-54.9%
